{
  "source": "paper PMC10653054",
  "about": "(ACS Omega, 2023)",
  "key": {"[1]": {"test_system": "normal human dermal fibroblast (HDF) cells", "assay": "MTT cytotoxicity assay, normal HDF cells", "type": "cell-based", "conditions": "48 h, read-out: In vitro antiproliferative effects (IC50) HDF", "how_it_was_run": "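Cells came from the National Cell Bank of Iran and were grown in RPMI-1640 or DMEM with 10% FBS at 37 °C, 5% CO2 and 100% humidity. Test compounds in 0.1% DMSO (n = 3) were incubated 48 h, then MTT for 3 h, with formazan OD read at 570 nm. Controls were 0.1% DMSO (negative) and etoposide (positive). IC50 came from dose–response curves, mean ± SE of at least three independent experiments.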"}, "[2]": {"test_system": "caspase-3, cleaved-caspase-3, pro-caspase-3 in Panc-1 cells", "assay": "Western blot analysis of caspase-3 proteins", "type": "cell-based, human", "conditions": "Panc-1, IC50 concentration, 48 h", "how_it_was_run": "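Panc-1 cells were exposed to test compound and harvested after 48 h. Lysates were prepared in lysis buffer, and protein was quantified by Bradford assay. Proteins were separated on 15% SDS-PAGE, transferred to PVDF and probed with primary and secondary antibodies. β-actin was the loading control. Bands were detected by chemiluminescence and imaged.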"}, "Panc-1 cells [3]": {"test_system": "Panc-1 cells", "assay": "Annexin V-FITC/PI dual staining flow cytometry apoptosis assay", "type": "cell-based, human", "conditions": "Panc-1, treated at IC50 concentration, 48 h", "how_it_was_run": "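Panc-1 cells were seeded, held overnight at 37 °C under 5% CO2, then exposed to test compound for 48 h. Untreated cells were the negative control. Cells were trypsinized, washed twice in PBS, pelleted at 1200 rpm and resuspended in binding buffer. Labelled annexin V and propidium iodide were added, and cells were incubated 15 min at room temperature in the dark. Flow cytometry followed.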"}, "Panc-1 cells [4]": {"test_system": "Panc-1 cells", "assay": "Cell cycle analysis by PI staining flow cytometry", "type": "cell-based, human", "conditions": "Panc-1, IC50 concentration, 48 h; control 1.82%"}},
  "note": "pIC50: −log10 of the molar value.",
  "data": [
    {"smiles": "O=c1[nH]nc(O)c2c(-c3cccc([N+](=O)[O-])c3)c3n(c12)CCn1cccc1-3", "note": "[7m, 11-Hydroxy-12-(3-nitrophenyl)-5,6-dihydropyrrolo[2″,1″:3′,4′]pyrazino[1′,2′:1,5] pyrrolo[2,3-d]pyridazin-8(9H)-one]", "values": [
      {"measurement": "pIC50", "setting": "[1]", "result": "< 4.00"},
      {"measurement": "caspase-3 protein level", "setting": "[2]", "result": "downregulation"},
      {"measurement": "pro-caspase-3 protein level", "setting": "[2]", "result": "remained unchanged"},
      {"measurement": "necrosis (Q1)", "setting": "Panc-1 cells [3]; control 0.586", "result": 0.851, "unit": "%"},
      {"measurement": "early apoptosis (Q3)", "setting": "Panc-1 cells [3]; control 4.12", "result": 5.56, "unit": "%"},
      {"measurement": "late apoptosis (Q2)", "setting": "Panc-1 cells [3]; control 4.12", "result": 5.45, "unit": "%"},
      {"measurement": "live cells (Q4)", "setting": "Panc-1 cells [3]; control 91.2", "result": 88.1, "unit": "%"},
      {"measurement": "cell apoptosis (total apoptotic cells)", "setting": "Panc-1 cells [3]; untreated cells 8.24%", "result": 11.01, "unit": "%"},
      {"measurement": "proportion of cells in the sub-G1 phase", "setting": "Panc-1 cells [4]", "result": 5.47, "unit": "%"}
    ]}
  ]
}
